In the library only some 2.1% were active in any assay of this set; here they are far more common.
Runt-SMMHC FRET: Runt domain-CBFb-SMMHC interaction inhibition | Q01196+Q13951 | Cerulean-Runt/Venus-CBFb-SMMHC FRET ratio 530/480, 1 h | inhibition, % at 20 µM | hit rate 0.74% among 220,000;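 active means mean inhibition across duplicate retests at 20 µM reaching about 50%, limit read from the data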;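 further: 0% = DMSO wells and 100% = wells with excess untagged CBFb-SMMHC; inhibitors lower the FRET ratio by blocking Runt binding to CBFb-SMMHC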
Target sequence (Q01196 whole entry, looked up, the tested form may be a part): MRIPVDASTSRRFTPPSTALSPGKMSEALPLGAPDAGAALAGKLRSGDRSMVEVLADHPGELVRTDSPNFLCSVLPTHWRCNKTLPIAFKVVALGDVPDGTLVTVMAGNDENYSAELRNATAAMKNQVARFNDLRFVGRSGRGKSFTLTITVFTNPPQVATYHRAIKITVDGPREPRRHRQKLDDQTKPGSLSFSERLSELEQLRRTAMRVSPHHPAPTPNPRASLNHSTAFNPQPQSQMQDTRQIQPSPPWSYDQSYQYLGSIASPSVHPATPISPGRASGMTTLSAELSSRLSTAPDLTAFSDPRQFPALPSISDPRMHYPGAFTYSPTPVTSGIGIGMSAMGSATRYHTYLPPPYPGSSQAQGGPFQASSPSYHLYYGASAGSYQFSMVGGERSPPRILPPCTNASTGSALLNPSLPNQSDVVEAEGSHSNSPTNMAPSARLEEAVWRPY
Target sequence (Q13951 whole entry, looked up, the tested form may be a part): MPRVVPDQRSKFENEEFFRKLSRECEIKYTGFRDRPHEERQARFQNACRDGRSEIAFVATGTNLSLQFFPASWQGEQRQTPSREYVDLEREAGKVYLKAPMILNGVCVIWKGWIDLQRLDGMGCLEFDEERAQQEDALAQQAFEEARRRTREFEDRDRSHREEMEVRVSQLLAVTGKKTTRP
zVAD death inh: blocks zVAD induced death of L929 cells; L929 zVAD necroptosis rescue, ATP luminescence, 24 h; with zVAD 60 µM; viability rescue, % at 10 µM; hit rate 0.38% among 220,000; AID 1377;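 active means activation, scaled between plate controls, above about 75%, limit read from the data; inactive means activation under that limit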;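 further: 0% = zVAD with DMSO and 100% = DMSO alone without zVAD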
TNF necrop inh: blocks TNF-alpha induced death of Jurkat FADD-/- cells | Jurkat FADD-/- TNF necroptosis rescue, ATP luminescence, 24 h; 0 = TNF only, 100 = no-TNF cells | activation (protection from cell death), % at 10 µM | hit rate 0.068% among 220,000;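 active means activation, meaning protection from cell death, of at least 50% relative to plate controls; inactive means activation below 50%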;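 further: necroptosis triggered by 40 ng/mL TNF-alpha added together with compound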
Hck-Nef inh: blocks Nef-activated human Hck kinase | inhibition, % at 20 µM | P08631 | AID 463187 | Recombinant Hck-YEEI plus Nef, Z-Lyte FRET kinase assay | hit rate 0.68% among 220,000;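 active means Hck-Nef kinase inhibition above about 50%, limit read from the data; inactive means inhibition below that limit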;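 further: 0% = DMSO with Hck plus Nef and 100% = Hck alone without Nef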
Runt-CBFb FRET: inhibitors of human RUNX1 Runt domain binding to CBFb; Q01196+Q13951; Cerulean-Runt/Venus-CBFb FRET ratio 530/480, 1 h; inhibition, % at 20 µM; hit rate 0.46% among 220,000;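 active means inhibition over about 50% at 20 µM in the single-dose screen, limit read from the data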;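 further: 0% = DMSO wells and 100% = excess unlabeled CBFb competitor control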
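System: Cerulean-labeled Runt domain protein | Quantity: 100 nM of each labeled protein | Schedule: 1 h compound exposure, room temperature | Detection: Fluorescence energy transfer, 422 nm excitation, 530/480 nm emission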
RanGTP-Imp inh: inhibitors of RanGTP-importin-beta interaction, primary screen, biochemical, FRET, CFP-Ran, YFP-importin-beta, homogeneous. cell-free CFP-Ran/YFP-importin-beta FRET ratio. inhibition, % (test concentration not listed). hit rate 1.1% among 300,000. AID 2216;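 active means more than half of the replicate wells show a fall in the fluorescence ratio signal beyond about 16%, limit read from the data, passing the limit was not always enough; inconclusive means exactly half of the replicate wells pass the set limit; inactive means fewer than half of replicates pass the limit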;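 further: 0% = DMSO wells and 100% = Ran loaded with GDP instead of GTP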
YIC counter: counter-screen for RanGTP-importin-beta inhibitors: YIC FRET probe; AID 435026; hit rate 40% among 1,000; IC50, µM; shares compounds with RanGTP-Imp inh; Purified YIC probe, intramolecular FRET ratio YFP/CFP;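 active means fitted half-maximal inhibitory concentration no more than tenfold above the top dose tested; inconclusive means flat fit with 30 to 70% activity, or poor fit; inactive means half-maximal concentration beyond tenfold above the top dose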
The depositor's hits bear a star; i = inactive; ? = inconclusive; nt = no result given; ! = not confirmed by another sample.

SMILES	Runt-SMMHC FRET	zVAD death inh	TNF necrop inh	Hck-Nef inh	Runt-CBFb FRET	RanGTP-Imp inh	YIC counter
CCN(CC)CCCn1c2c(c(SCC(=O)Nc3nccs3)nc1=O)CCC2	nt	nt	nt	nt	nt	-4	nt
CC1(c2nnc(Cc3ccccc3)o2)CC(c2ccc([N+](=O)[O-])cc2)=NO1 (stereo unspecified)	-1	0	3	8	2	3	nt
Cc1nc(C(=O)N2CCc3c([nH]c4ccccc34)C2c2ccccn2)cs1 (stereo unspecified)	nt	4	2	22	nt	1	nt
O=C(CCn1c(=O)c2cccn2c2cccnc21)N1CCN(c2cccc(Cl)c2)CC1	nt	nt	nt	nt	nt	4	nt
COC(=O)c1ccc(COc2ccc(C=O)cc2OC)o1	2	6	1	17	0	2	nt
CCOCc1c(C(=O)OCC(=O)/C(C#N)=C(\C)N)oc2ccccc12	-5	1	1	21	0	nt	nt
CNc1cc(F)nc(F)n1	36	2	0	20	14	27*	22*
O=C1C(=O)N(CCS(=O)(=O)c2ccccc2)c2ccc(Cl)cc21	nt	nt	nt	nt	nt	39*	>50
Cc1cccc(-c2nnc(NC(=O)c3ccc(N4C(=O)CCC4=O)cc3)s2)c1	-2	nt	1	3	-2	17*	>50
CCOc1ccccc1NC1=CC(=O)CC(c2ccccc2)C1 (stereo unspecified)	-8	1	-12	2	-2	24*	>50
Cc1ccccc1CN(C)C(C)C(=O)NCc1ccccc1 (stereo unspecified)	nt	nt	nt	nt	nt	-1	nt
N#Cc1ccc(C(=O)NCC2CCCCC2)cc1	nt	nt	nt	nt	nt	3	nt
COc1ccc2[nH]c(=O)cc(C(=O)O)c2c1	3	4	1	23	-2	6	nt
Oc1c(C=Nc2ccccc2)sc2ccccc12	nt	2	-6	25	nt	16*	7.6*
COCCCNC(=O)/C(C#N)=C/c1c(N2CCN(c3ccccc3)CC2)nc2ccccn2c1=O	nt	nt	nt	nt	nt	26*	29*
CCOC(=O)c1ccccc1NC(=O)COC(=O)C(CCSC)NC(=O)COc1ccccc1 (stereo unspecified)	nt	nt	nt	nt	nt	24*	>50
O=c1c2ccccc2[nH]c2ccccc12	83*	6	-3	144*	120*	19*	49*
Cc1ccc(NC(=O)Cn2ccc([N+](=O)[O-])n2)cc1Cl	4	0	4	22	-1	5	nt
O=C(Oc1c(CN2CCOCC2)cc(Cl)c2cccnc12)c1ccccc1	4	0	-13	10	nt	15*	>50
CC(C)(C)C(=O)NC(=S)Nc1ccc(S(=O)(=O)Nc2nccs2)cc1	-12	4	0	-13	3	17*	>50
Nc1ccc(C(=O)Nc2cccc(NC(=O)c3ccc(N)cc3)c2)cc1	nt	nt	nt	nt	nt	2	nt
COc1ccc(NC(=O)/C(C#N)=C\c2ccc(N3CCOCC3)o2)cc1	-90	48	-1	2	-17	18*	47*
COC(=O)c1ccc(NC(=O)c2cc[n+](Cc3ccccc3)cc2)cc1	nt	nt	nt	nt	nt	0	nt
Cn1c(N/N=C/c2cc3ccccc3nc2Cl)nc2ccccc21	0	0	-9	-3	2	17*	i
O=c1cc[nH]c2ccc(OC(F)(F)F)cc12	4	2	1	20	-1	-4	nt
SMILES	Runt-SMMHC FRET	zVAD death inh	TNF necrop inh	Hck-Nef inh	Runt-CBFb FRET	RanGTP-Imp inh	YIC counter
CCOc1ccccc1NC(=O)C(=O)N/N=C/c1cc(Br)ccc1O	9	65	-12	13	-11	3	nt
CCOc1ccc(N2C(=O)C3C4C=CC(CC4)C3C2=O)c([N+](=O)[O-])c1 (stereo unspecified)	1	0	-1	2	1	20*	>50
C=CCNC(=S)Nc1ccc(N(C)C)cc1	1	0	-1	17	2	4	nt
Cc1ccc(NC2=CC(=O)CC(C)(C)C2)cc1F	nt	nt	nt	nt	nt	5	nt
COc1cc(NC(=O)CN2C(=O)COc3ccc(S(=O)(=O)N4CCOCC4)cc32)cc(OC)c1	nt	nt	nt	nt	nt	-2	nt
Cn1c2ccccc2c(=O)c2ccc(F)cc21	nt	nt	nt	nt	nt	35*	15*
COc1cccc(C(=O)Nc2cccc3c2ccc2cccn23)c1	-1	12	-1	35	-4	-3	nt
CC1CC1c1ccc(/C=C(\C#N)C(=O)Nc2ccccc2Cl)o1 (stereo unspecified)	-1	2	2	-1	-5	36*	52*
Cc1ccc(NC(=O)C2CCN(S(=O)(=O)c3ccc(Cl)c(C(F)(F)F)c3)CC2)nc1	nt	nt	nt	nt	nt	20*	>50
CCCOc1c(Br)cc(C(=O)OCC(=O)NC2CC2)cc1OC	nt	nt	nt	nt	nt	0	nt
COC(=O)Cc1cc(OC)c(OC)cc1Cc1cc(OC)c(OC)cc1CC(=O)OC	-1	1	-1	-1	-1	-1	nt
COC(=O)COc1ccc2c(c1)O/C(=C\c1ccco1)C2=O	nt	nt	nt	nt	nt	18*	29*
Cc1[nH]nc2c1C(c1ccoc1)C(C#N)=C(N)O2 (stereo unspecified)	nt	0	-4	2	nt	21*	>50
COc1ccc2c(c1)C(c1ccc(C)o1)=NNC(c1cccnc1)=N2	4	1	1	23	0	21*	>50
CN(C)S(=O)(=O)c1ccc(N2CCCC2)c(C(=O)Nc2ccccc2Br)c1	nt	nt	nt	nt	nt	7	nt
OCCN1CCN(c2nc(-c3ccccc3)c3cc(Cl)ccc3n2)CC1	52*	0	-9	0	nt	18*	24*
Oc1nc(Nc2ccc(F)cc2)sc1/C=C1\C=Nc2ccccc21	-3	25	1	25	-5	19*	>50
CCc1ccccc1N(CC(=O)NCc1ccco1)C(=O)CCC(=O)Nc1nccs1	nt	nt	nt	nt	nt	22*	>50
Cc1nn(C(=O)c2ccco2)c(C)c1CN1C(=O)c2ccccc2C1=O	-8	0	-3	2	-1	20*	>50

From PubChem
